Key:
Format in all cases: toxicity, cell-based
[1] = tested on: Fibroblast; assay: Incucyte cell viability with human fibroblast; conditions: 10 µM, compound concentration 10 uM; note: filed as whole numbers so only -1 and 0 and 1 occur
[2] = tested on: HEK-293T; assay: Incucyte cell viability with HEK293T; conditions: human, 10 µM, compound concentration 10 uM; note: filed as whole numbers so only -1 and 0 and 1 occur
[3] = tested on: HEK-293T; assay: Multiplex assay against HEK293T; conditions: human;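 for Population Tubulin-Different-Phenotype (%): share of the cells with healthy nuclei that show this phenotype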
Summary of the method: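 Four dyes were applied at seeding to live cells: Hoechst33342, BioTracker Green Microtubule Cytoskeleton Dye, MitoTracker Red and Annexin V Alexa Fluor 680. Imaging after compound addition used a CQ1 microscope at 37°C and 5% CO2. CellPathfinder machine-learning gating then sorted cells into Hoechst high-intensity objects or normal cells, normal cells into healthy, pyknosed or fragmented nuclei, and pyknosed cells into mitotic or apoptotic, with tubulin, mitochondrial-mass and membrane-permeability phenotypes given as per cents of healthy-nucleus cells.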

[4] = 24 h, replicate number 1, timepoint 24 hours
[5] = 12 h, 1 µM, compound concentration 1 uM, replicate 1
[6] = 12 h, 1 µM, compound concentration 1 uM, replicate 2
[7] = 12 h, 10 µM, compound concentration 10 uM, replicate 1
[8] = 12 h, 10 µM, compound concentration 10 uM, replicate 2
[9] = 24 h, 1 µM, compound concentration 1 uM, replicate 1
[10] = 24 h, 1 µM, compound concentration 1 uM, replicate 2

N#CCNC(=O)c1ccc(-c2ccnc(Nc3ccc(N4CCOCC4)cc3)n2)cc1 [MOMELOTINIB]
Growth Rate ([1]; 0 h, replicate number 2, timepoint 0 hours): 0
Growth Rate [1, 4]: 1
Growth Rate ([2]; 0 h, replicate number 1, timepoint 0 hours): 0
Growth Rate ([2]; 18 h, replicate number 1, timepoint 18 hours): 0
Growth Rate ([2]; 18 h, replicate number 2, timepoint 18 hours): 1
Growth Rate [2, 4]: 0
Population Apoptotic (%) [3, 5]: 35%
Population Fragmented Nuclei (%) [3, 5]: 8%
Population Healthy Nuclei (%) [3, 5]: 53%
Population Hoechst High Intensity Objects (%) [3, 5]: 12%
Population Membrane Permeable-Phenotype (%) [3, 5]: 0%
Population Mitochondria Different-Phenotype (%) [3, 5]: 61%
Population Mitotic Cells (%) [3, 5]: 64%
Population Normal (%) [3, 5]: 87%
Population Pyknosed Nuclei (%) [3, 5]: 38%
Population Tubulin-Different-Phenotype (%) [3, 5]: 33%
Total Cell Count [3, 5]: 303
Population Apoptotic (%) [3, 6]: 8%
Population Fragmented Nuclei (%) [3, 6]: 9%
Population Healthy Nuclei (%) [3, 6]: 52%
Population Hoechst High Intensity Objects (%) [3, 6]: 2%
Population Membrane Permeable-Phenotype (%) [3, 6]: 10%
Population Mitochondria Different-Phenotype (%) [3, 6]: 9%
Population Mitotic Cells (%) [3, 6]: 91%
Population Normal (%) [3, 6]: 97%
Population Tubulin-Different-Phenotype (%) [3, 6]: 21%
Total Cell Count [3, 6]: 198
Population Apoptotic (%) [3, 7]: 32%
Population Fragmented Nuclei (%) [3, 7]: 6%
Population Healthy Nuclei (%) [3, 7]: 54%
Population Hoechst High Intensity Objects (%) [3, 7]: 6%
Population Membrane Permeable-Phenotype (%) [3, 7]: 4%
Population Mitochondria Different-Phenotype (%) [3, 7]: 70%
Population Mitotic Cells (%) [3, 7]: 67%
Population Normal (%) [3, 7]: 93%
Population Pyknosed Nuclei (%) [3, 7]: 38%
Population Tubulin-Different-Phenotype (%) [3, 7]: 62%
Total Cell Count [3, 7]: 432
Population Apoptotic (%) [3, 8]: 10%
Population Fragmented Nuclei (%) [3, 8]: 9%
Population Healthy Nuclei (%) [3, 8]: 29%
Population Hoechst High Intensity Objects (%) [3, 8]: 5%
Population Membrane Permeable-Phenotype (%) [3, 8]: 11%
Population Mitochondria Different-Phenotype (%) [3, 8]: 21%
Population Mitotic Cells (%) [3, 8]: 89%
Population Normal (%) [3, 8]: 94%
Population Pyknosed Nuclei (%) [3, 8]: 60%
Population Tubulin-Different-Phenotype (%) [3, 8]: 42%
Total Cell Count [3, 8]: 251
Population Apoptotic (%) [3, 9]: 38%
Population Fragmented Nuclei (%) [3, 9]: 9%
Population Healthy Nuclei (%) [3, 9]: 58%
Population Hoechst High Intensity Objects (%) [3, 9]: 9%
Population Membrane Permeable-Phenotype (%) [3, 9]: 1%
Population Mitochondria Different-Phenotype (%) [3, 9]: 44%
Population Mitotic Cells (%) [3, 9]: 62%
Population Normal (%) [3, 9]: 90%
Population Pyknosed Nuclei (%) [3, 9]: 31%
Population Tubulin-Different-Phenotype (%) [3, 9]: 34%
Total Cell Count [3, 9]: 349
Population Apoptotic (%) [3, 10]: 10%
Population Fragmented Nuclei (%) [3, 10]: 10%
Population Healthy Nuclei (%) [3, 10]: 63%
Population Hoechst High Intensity Objects (%) [3, 10]: 1%
Population Membrane Permeable-Phenotype (%) [3, 10]: 14%
Population Mitochondria Different-Phenotype (%) [3, 10]: 9%
Population Mitotic Cells (%) [3, 10]: 89%
Population Normal (%) [3, 10]: 98%

Source: ChEMBL document CHEMBL4689842, “EUbOPEN Chemogenomics Library wave 1” (2021)
